In ChEMBL document CHEMBL1140068, “Computer based design, synthesis and biological evaluation of novel indole derivatives as HCV NS3-4A serine protease inhibitors” (Bioorg Med Chem, 2008) one finds IC50 and inhibition data, which are given here for 12 compounds.

Molecules are shown by their SMILES. In brackets after ≈: the same amount, converted by molar mass.

Test [1] is described as follows: Inhibition of HCV NS3 protease. Details: species or system Hepacivirus hominis. The method, boiled down: (§1)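 Competitive displacement binding assay against HCV NS3-4A protease using the fluorogenic peptide substrate Ac-Asp-Glu-Asp(EDANS)-Glu-Glu-Abu-ψ. Fluorescence intensity was read, and percent inhibition was calculated from it.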
Test [2] relates to Hepacivirus hominis. Kind of test: Inhibition of HCV NS3 protease at 100 ug/ml. The method, boiled down:
as §1

Test [3] deals with Hepacivirus hominis. The experiment in a line: Inhibition of HCV NS3 protease at 50 ug/ml. Put shortly:
as §1

Test [4] deals with Hepacivirus hominis. The experiment in a line: Inhibition of HCV NS3 protease at 10 ug/ml. Put shortly:
as §1

The IC50 is the concentration that gives 50% inhibition. A high value points to weaker potency in that assay. By inhibition is commonly meant the drop in the measured response relative to a control, in per cent. `COc1ccc2[nH]cc(C(CC(=O)CCC(=O)N[C@@H](Cc3c[nH]cn3)C(=O)O)c3ccc(C(F)(F)F)cc3)c2c1` (mixture of isomers): the IC50 in test [1] was 30.5 µg/mL. Further, the inhibition in the test on Hepacivirus hominis [2] was 77.6%; in the test with Hepacivirus hominis [3], 62.5%; with Hepacivirus hominis [4], 23.5%.
Turning to `COc1ccc([C@@H](CC(=O)CCC(=O)N[C@@H](Cc2ccccc2)C(=O)O)c2c[nH]c3ccc(OC)cc23)cc1`, the half-inhibitory concentration (IC50) in test [1] came to 36.5 µg/mL (≈ 69 µM).
`COc1ccc(C(CC(=O)CCC(=O)N[C@@H](Cc2ccc(O)cc2)C(=O)O)c2c[nH]c3ccc(Br)cc23)cc1` (mixture of isomers) returned an IC50 in test [1] of 63.3 µg/mL. The inhibition in the test on Hepacivirus hominis [2] came out at 68.7%; in the test with Hepacivirus hominis [3] it was 41.5%.
Take `COc1ccc(C(CC(=O)CCC(=O)N[C@@H](Cc2ccccc2)C(=O)O)c2c[nH]c3ccc(OC)cc23)cc1` (mixture of isomers): the IC50 in test [1] amounted to 15 µg/mL. Also, the inhibition in the test on Hepacivirus hominis [2] came out at 85.7%; in the test on Hepacivirus hominis [3], 84.4%; in the test on Hepacivirus hominis [4], 43.7%.
With `COc1ccc2[nH]cc(C(CC(=O)CCC(=O)N[C@@H](Cc3ccccc3)C(=O)O)c3ccc(C(F)(F)F)cc3)c2c1` (mixture of isomers), the half-inhibitory concentration (IC50) in test [1] came out at 13 µg/mL. Further, the inhibition in the test with Hepacivirus hominis [2] turned out to be 84.9%; in the test on Hepacivirus hominis [3] it was 67.2%; in the test on Hepacivirus hominis [4] it was 48.5%.
Taken in the same sequence, the figures for `COc1ccc(C(CC(=O)CCC(=O)N[C@@H](Cc2c[nH]cn2)C(=O)O)c2c[nH]c3ccc(OC)cc23)cc1` (mixture of isomers) were 31 µg/mL, 75.7%, 59.2% and 22.4%.
Consider `COc1ccc(C(CC(=O)CCC(=O)N[C@@H](Cc2c[nH]c3ccccc23)C(=O)O)c2c[nH]c3ccc(Br)cc23)cc1` (mixture of isomers), for which the IC50 in test [1] came to 44.1 µg/mL. In addition, the inhibition in the test with Hepacivirus hominis [2] was found to be 72.6%; in the test with Hepacivirus hominis [3], 54.8%.
For `COc1ccc2[nH]cc(C(CC(=O)CCC(=O)N[C@@H](Cc3ccc(O)cc3)C(=O)O)c3ccc(C(F)(F)F)cc3)c2c1` (mixture of isomers), the half-inhibitory concentration (IC50) in test [1] is 39 µg/mL. Besides, the values for the inhibition in the test with Hepacivirus hominis [2], with Hepacivirus hominis [3] and in the test on Hepacivirus hominis [4] were 84.3%, 57.1% and 35.2%, respectively.
As for `COc1ccc(C(CC(=O)CCC(=O)N[C@@H](Cc2c[nH]c3ccccc23)C(=O)O)c2c[nH]c3ccc(OC)cc23)cc1` (mixture of isomers), the half-maximal inhibitory concentration (IC50) in test [1] was determined as 44.8 µg/mL. Besides, the inhibition was 67.4% in the test on Hepacivirus hominis [2] and 54.4% in the test on Hepacivirus hominis [3].
Taken in the same sequence, the figures for `COc1ccc2[nH]cc(C(CC(=O)CCC(=O)N[C@@H](Cc3c[nH]c4ccccc34)C(=O)O)c3ccc(C(F)(F)F)cc3)c2c1` (mixture of isomers) were 47.9 µg/mL, 76.9% and 51.2%.
Consider `COc1ccc(C(CC(=O)CCC(=O)N[C@@H](Cc2ccc(O)cc2)C(=O)O)c2c[nH]c3ccc(OC)cc23)cc1` (mixture of isomers), for which the IC50 in test [1] came to 27.2 µg/mL. Moreover, the results for the inhibition in the test with Hepacivirus hominis [2], in the test on Hepacivirus hominis [3] and with Hepacivirus hominis [4] were 78.8%, 69.9% and 29.6%, respectively.
Taken in the same sequence, the figures for `O=C(CCC(=O)N[C@@H](Cc1ccc(O)cc1)C(=O)O)CC(c1ccc(C(F)(F)F)cc1)c1c[nH]c2ccc(Br)cc12` (stereo partly specified) were 39.2 µg/mL (≈ 62.1 µM), 82.9%, 54% and 19.1%.
